Assay results pooled from the literature.
Compare with care: the assays were run in different laboratories.
RPS6KA3 C-terminal kinase domain: Ribosomal protein S6 kinase alpha-3, C-terminal kinase domain (RPS6KA3, Homo sapiens, UniProt P51812)
RPS6KA3: Ribosomal protein S6 kinase alpha-3 (RPS6KA3, Homo sapiens, UniProt P51812)
RPS6KA3 N-terminal kinase domain: Ribosomal protein S6 kinase alpha-3, N-terminal kinase domain (RPS6KA3, Homo sapiens, UniProt P51812)

SMILES	target	test	setting	endpoint	value
CNCc1ccccc1-c1csc([C@H](C)Nc2nc(C)nc3cc(OC)c(OC)cc23)c1	RPS6KA3 C-terminal kinase domain	cell-free assay, competition with immobilised ligand	1 µM	remaining binding	78%
N#CCCc1ccc2c(c1)-c1[nH]c3ccc([N+](=O)[O-])cc3c1CC(=O)N2	RPS6KA3	cell-free assay	0.5 µM	remaining signal	28.6%
Nc1nc(NC2CCCCC2)sc1C(=O)c1ccccc1	RPS6KA3	enzyme activity, inhibitor	10 µM	remaining activity	85%
Cc1ccc(Nc2nccc(N(C)c3ccc4c(C)n(C)nc4c3)n2)cc1S(N)(=O)=O	RPS6KA3	enzyme activity, inhibitor	0.3 µM	inhibition	31%
COc1ccc2c(c1)O[C@H](c1ccc(OC)c(OC)c1)C[C@@H]2NC(=O)C1(c2ccc3c(c2)OC(F)(F)O3)CC1	RPS6KA3 C-terminal kinase domain	cell-free assay, competition with immobilised ligand	1 µM	remaining binding	93%
N[C@H]1CCN(c2nccc(-c3cnn4ncccc34)n2)C1	RPS6KA3 C-terminal kinase domain	binding, competition with immobilised ligand	1 µM	remaining binding	40%
Nc1ncnc2occ(-c3ccc(NC(=O)Nc4cc(C(F)(F)F)ccc4F)cc3)c12	RPS6KA3 N-terminal kinase domain	cell-free assay, inhibitor	20 µM	remaining signal	0.4%
Cc1ccc(NC(=O)c2ccc(C)c(C(F)(F)F)c2)cc1C#Cc1nn(C2CCC(O)CC2)c2ncnc(N)c12 (centres unmarked)	RPS6KA3	cell-free assay	10 µM	remaining signal	44%
O=C(NC[C@@H]1[C@H]2CN(C(=O)OCc3cc(C(F)(F)F)cc(C(F)(F)F)c3)C[C@@H]12)c1ccc2[nH]nnc2c1	RPS6KA3 N-terminal kinase domain	cell-free assay, competition with immobilised ligand	1 µM	remaining binding	94%
CN(C)C1CCN(CC#Cc2nn(C3CCCC3)c3nc(NCc4ccccc4)ncc23)C1 (centres unmarked)	RPS6KA3	enzyme activity, inhibitor, FRET	10 µM	inhibition	15%
CC/C(=N\NC(=O)C(C)Nc1ccccc1)c1ccc(O)c(C)c1O (centres unmarked)	RPS6KA3	enzyme activity, inhibitor	0.1 µM	inhibition	45.7%
CNC(=O)c1cc(Oc2ccc(NC(=O)Nc3ccc(Cl)c(C(F)(F)F)c3)cc2)ccn1	RPS6KA3	enzyme activity, inhibitor	0.3 µM	inhibition	22%
O=C(O)c1cc(-c2ccc(C3CCNCC3)cc2)c2ccc(-c3ccc(C(F)(F)F)cc3)cc2c1	RPS6KA3 C-terminal kinase domain	cell-free assay, competition with immobilised ligand	1 µM	remaining binding	80%
COc1cccc2c(NCc3ccccc3)nc(-n3c(N)nc4ccccc43)nc12	RPS6KA3 N-terminal kinase domain	target engagement in cells, inhibitor, chemoproteomics	20 mM	inhibition	34.2%
CC(C)(O)[C@H]1CC[C@H](Nc2ccc3ncc(-c4cccc(C(F)(F)F)c4)n3n2)CC1	RPS6KA3	enzyme activity, inhibitor	1 µM	remaining activity	90.6%
c1cnn2ncc(-c3ccnc(N4CCC45COC5)n3)c2c1	RPS6KA3 C-terminal kinase domain	binding, competition with immobilised ligand	1 µM	remaining binding	100%
COc1cc(Nc2c(C#N)cnc3cc(OCCCN4CCN(C)CC4)c(OC)cc23)c(Cl)cc1Cl	RPS6KA3	cell-free assay	0.5 µM	remaining signal	80.1%
CCCOc1ccc(OC)c(F)c1C(=O)c1ccc(C(=O)N[C@@H]2CNC[C@H]2NC(=O)c2ccc3[nH]ncc3c2)cc1	RPS6KA3	enzyme activity, inhibitor	10 µM	remaining activity	12%
O=C(NCc1ncc(C(F)(F)F)cc1Cl)c1ccc2c(c1)C1(CCS(=O)(=O)CC1)[C@@H](C1CC1)N2S(=O)(=O)c1ccc(F)cc1	RPS6KA3 C-terminal kinase domain	cell-free assay, competition with immobilised ligand	1 µM	remaining binding	82%
CNc1cccc2cc(C(=O)Nc3ccc(C(=O)O)cc3)c(=O)[nH]c12	RPS6KA3	enzyme activity, inhibitor	10 µM	inhibition	2.2%
Cc1nc(N2CC[C@@H](O)C2)ncc1-c1cc(C(F)(F)F)cc2[nH]ncc12	RPS6KA3 C-terminal kinase domain	binding, competition with immobilised ligand	1 µM	remaining binding	58%

SMILES	target	test	setting	endpoint	value
O=C1NC(=O)c2cc(Nc3ccc(F)cc3)c(Nc3ccc(F)cc3)cc21	RPS6KA3	cell-free assay	0.5 µM	remaining signal	118%
Oc1cccc(-c2nc(N3CCOCC3)c3oc4ncccc4c3n2)c1	RPS6KA3	enzyme activity, inhibitor	10 µM	remaining activity	96%
Cc1sc(C(=O)NC2COC2)cc1-n1cc(NC(=O)Nc2c(F)cccc2Cl)cn1	RPS6KA3	enzyme activity, inhibitor	10 µM	remaining activity	73%
CCCOc1ccc([C@@H]2[C@@H](C(=O)O)[C@H](c3ccc4c(c3)OCO4)CN2CC(=O)Nc2c(CC)cccc2CC)cc1	RPS6KA3 C-terminal kinase domain	cell-free assay, competition with immobilised ligand	1 µM	remaining binding	76%
CC1CCCN1c1nccc(-c2cnn3ncccc23)n1 (centres unmarked)	RPS6KA3 C-terminal kinase domain	binding, competition with immobilised ligand	1 µM	remaining binding	100%
Cn1cncc1C1=CN(c2ncnc3[nH]cnc23)CCS1	RPS6KA3	enzyme activity, inhibitor, radiometric	50 nM	inhibition	12.3%
COc1cc2ncnc(Nc3ccc(Oc4ccccc4)c(C)c3C)c2cc1OC	RPS6KA3	enzyme activity, inhibitor	1 µM	inhibition	-1%
COc1ccnn2ncc(-c3ccnc(N(C)C)n3)c12	RPS6KA3 C-terminal kinase domain	binding, competition with immobilised ligand	1 µM	remaining binding	100%
Cc1ccc(C(=O)Nc2ccc(CN3CCN(C)CC3)c(C(F)(F)F)c2)cc1C#Cc1cnc2cccnn12	RPS6KA3	enzyme activity, inhibitor	23.5 nM	remaining activity	93%
Cc1ccc(C(=O)NCc2ccsc2)cc1C#Cc1cn(C(C)C)c2ncnc(N)c12	RPS6KA3	enzyme activity, inhibitor	1 µM	activity vs control	92%
CN(C)C(=O)Cn1cc(-c2nc([C@@](C)(c3ccc(-c4cnc(N)nc4)cc3)C3CC3)no2)cn1	RPS6KA3 N-terminal kinase domain	cell-free assay, competition with immobilised ligand	1 µM	remaining binding	83%
c1ccc(CNc2nc(N3CCOc4ccccc43)nc3c2CCCC3)cc1	RPS6KA3 N-terminal kinase domain	target engagement in cells, inhibitor, chemoproteomics	20 mM	inhibition	3.3%
FC(F)(F)Oc1cccc(-c2cnc3ccc(-c4ccncc4)nn23)c1	RPS6KA3	enzyme activity, inhibitor, radiometric	1 µM	activity vs control	105%
COc1cc(Nc2cnc(C#N)c(O[C@H](C)CN(C)C)n2)ncc1-c1cnn(C)c1	RPS6KA3	enzyme activity, inhibitor, radiometric	10 µM	remaining activity	34%
F[C@@H]1CCN(c2nccc(-c3cnn4ncccc34)n2)C1	RPS6KA3 C-terminal kinase domain	binding, competition with immobilised ligand	1 µM	remaining binding	100%
CCN(CC)CCNC(=O)c1c(C)[nH]c(/C=C2\C(=O)Nc3ccc(F)cc32)c1C	RPS6KA3	cell-free assay	0.5 µM	remaining signal	35.5%
CN(c1nccc(-c2cnn3ncccc23)n1)C1CC1	RPS6KA3 N-terminal kinase domain	binding, competition with immobilised ligand	1 µM	remaining binding	100%
COc1cc(Cl)c(C(=O)N[C@@H](CN[C@H]2CC[C@@H](N)CC2)Cc2ccc(C#N)cc2)cc1-c1ccc(CN[C@H](C)c2ccc(C)cc2)o1	RPS6KA3	enzyme activity, inhibitor	1 µM	remaining activity	72%
C[C@@H]1CCN(c2nccc(-c3cnn4ncccc34)n2)C1	RPS6KA3 N-terminal kinase domain	binding, competition with immobilised ligand	1 µM	remaining binding	74%
CC(C)(C)c1nc2c(s1)c1nc(N)ncc1c1ccc(NS(=O)(=O)c3c(F)cccc3F)c(F)c12	RPS6KA3	enzyme activity, inhibitor, radiometric	1 µM	remaining activity	90%
